Active and inactive are the calls of the source. The calls are words filed in the database; no cut-off is given here.
What was measured:
[1] = molecular target: T1, Muscarinic acetylcholine receptor M3 (Homo sapiens, UniProt P20309); test: Antagonist activity at human cloned muscarinic M3 receptor expressed in CHO cells assessed as inhibition of acetylcholine-induced calcium mobilization by FLIPR assay; type: functional, cell-based
Target sequence in this assay (P20309 whole entry): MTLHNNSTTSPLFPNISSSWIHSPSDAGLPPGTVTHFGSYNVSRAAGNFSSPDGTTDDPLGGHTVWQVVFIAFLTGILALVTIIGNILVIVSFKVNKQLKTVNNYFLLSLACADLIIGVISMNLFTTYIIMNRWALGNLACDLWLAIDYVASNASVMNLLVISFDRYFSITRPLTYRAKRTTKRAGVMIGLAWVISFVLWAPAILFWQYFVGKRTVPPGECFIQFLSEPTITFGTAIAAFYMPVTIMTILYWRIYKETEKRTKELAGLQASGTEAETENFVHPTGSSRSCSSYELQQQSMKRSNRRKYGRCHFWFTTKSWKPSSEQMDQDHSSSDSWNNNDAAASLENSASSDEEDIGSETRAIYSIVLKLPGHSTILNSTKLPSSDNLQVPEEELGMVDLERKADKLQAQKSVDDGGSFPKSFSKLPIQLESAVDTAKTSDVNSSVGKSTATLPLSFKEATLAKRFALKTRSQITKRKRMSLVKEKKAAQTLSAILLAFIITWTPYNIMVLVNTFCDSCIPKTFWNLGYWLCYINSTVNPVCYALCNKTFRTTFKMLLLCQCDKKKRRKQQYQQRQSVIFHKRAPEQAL

[2] = molecular target: T1, Muscarinic acetylcholine receptor M3; test: Antagonist activity at human cloned muscarinic M3 receptor expressed in CHO cells assessed as inhibition of acetylcholine-induced calcium mobilization by single concentration kinetic based-FLIPR assay; type: functional, cell-based; conditions: read-out: pA2 (converted)
Target sequence in this assay (P20309 whole entry): as above

[3] = molecular target: T1, Muscarinic acetylcholine receptor M3; test: Antagonist activity at human muscarinic M3 receptor assessed as inhibition of carbachol-induced bronchus contraction; type: functional; conditions: read-out: pA2 (converted)
Target sequence in this assay (P20309 whole entry): as above

Mus musculus [4] = test: Inhibition of methacholine-induced bronchoconstriction in intranasally single dosed conscious BALB/c mouse by plethysmography; type: functional
Mus musculus [5] = test: Inhibition of methacholine-induced bronchoconstriction in intranasally single dosed conscious BALB/c mouse assessed as time to 50% loss of maximum protection at 0.5 ug by plethysmography; type: functional
Outline: (§1)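 Conscious mice dosed intranasally in 50 µL vehicle (10% DMSO), then methacholine challenge; barometric plethysmography measured enhanced pause (Penh) at times from 15 min to 96 h after dosing; duration taken as time to 50% loss of maximum protection.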

[6] = molecular target: T2, Muscarinic acetylcholine receptor M1 (Homo sapiens, UniProt P11229); test: Antagonist activity at human cloned muscarinic M1 receptor expressed in CHO cells assessed as inhibition of acetylcholine-induced calcium mobilization by single concentration kinetic based-FLIPR assay; type: functional, cell-based; conditions: read-out: pA2 (converted)
T2 sequence (P11229 whole entry): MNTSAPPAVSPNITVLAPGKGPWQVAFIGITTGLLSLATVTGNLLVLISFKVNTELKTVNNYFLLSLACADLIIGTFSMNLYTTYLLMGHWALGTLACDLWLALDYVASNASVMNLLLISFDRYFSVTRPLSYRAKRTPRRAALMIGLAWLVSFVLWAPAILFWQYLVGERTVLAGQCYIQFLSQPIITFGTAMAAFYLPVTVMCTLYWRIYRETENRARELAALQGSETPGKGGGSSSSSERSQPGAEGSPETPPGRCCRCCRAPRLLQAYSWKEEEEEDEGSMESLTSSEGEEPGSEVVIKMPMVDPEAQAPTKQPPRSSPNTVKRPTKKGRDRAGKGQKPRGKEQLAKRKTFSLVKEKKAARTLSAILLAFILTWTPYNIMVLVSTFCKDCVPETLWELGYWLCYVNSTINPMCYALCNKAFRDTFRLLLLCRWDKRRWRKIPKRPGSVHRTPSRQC

[7] = molecular target: T3, Muscarinic acetylcholine receptor M2 (Homo sapiens, UniProt P08172); test: Antagonist activity at human cloned muscarinic M2 receptor expressed in CHO cells assessed as inhibition of acetylcholine-induced calcium mobilization by single concentration kinetic based-FLIPR assay; type: functional, cell-based; conditions: read-out: pA2 (converted)
T3 sequence (P08172 whole entry): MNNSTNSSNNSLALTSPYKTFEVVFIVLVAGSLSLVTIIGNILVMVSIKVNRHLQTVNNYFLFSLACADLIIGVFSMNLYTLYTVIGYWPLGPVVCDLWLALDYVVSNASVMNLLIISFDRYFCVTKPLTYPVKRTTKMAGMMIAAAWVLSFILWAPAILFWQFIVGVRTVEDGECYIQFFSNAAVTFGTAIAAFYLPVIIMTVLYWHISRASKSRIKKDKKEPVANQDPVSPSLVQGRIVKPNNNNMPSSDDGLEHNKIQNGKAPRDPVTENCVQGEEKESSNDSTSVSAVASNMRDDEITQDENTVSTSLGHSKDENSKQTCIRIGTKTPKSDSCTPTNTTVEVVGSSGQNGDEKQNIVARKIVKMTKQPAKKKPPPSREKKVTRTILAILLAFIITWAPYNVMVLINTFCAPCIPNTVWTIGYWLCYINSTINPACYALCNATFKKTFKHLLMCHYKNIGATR

[8] = Clearance in rat plasma at 3.5 mg/kg, iv; type: ADME, organism-based; set-up: dose 3.5 mg/kg, route intravenous
Outline: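 Systemic plasma clearance in rat after intravenous dosing.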

[9] = molecular target: T1, Muscarinic acetylcholine receptor M3; test: Antagonist activity at human muscarinic M3 receptor assessed as offset time for 50% of carbachol-induced human bronchus contraction to return at 10 nM; type: functional
Outline: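 Human bronchial strips (primary, secondary or tertiary airways, obtained at autopsy) were mounted in organ baths on force-displacement transducers. Strips were preincubated 2 h with 10 nM antagonist, then given increasing carbachol to […]. Antagonist was then removed and tissue superfused with carbachol-containing buffer while tension recovery was tracked. The result is minutes to 50% reversal of blockade (off t50).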
Target sequence in this assay (P20309 whole entry, looked up): as the sequence (P20309 whole entry) above

[10] = molecular target: T2, Muscarinic acetylcholine receptor M1; test: Displacement of [3H]N-methyl scopolamine from human cloned muscarinic M1 receptor expressed in CHO cells coexpressing Gqi5 by scintillation proximity assay; type: cell-based
Outline: (§2)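 Scintillation proximity assay on membranes from CHO cells expressing human M1, M2 or M3 receptors, competing against 0.5 nM [3H]-N-methyl scopolamine; Ki reported as mean of three independent assays.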

[11] = molecular target: T3, Muscarinic acetylcholine receptor M2; test: Displacement of [3H]N-methyl scopolamine from human cloned muscarinic M2 receptor expressed in CHO cells coexpressing Gqi5 by scintillation proximity assay; type: cell-based; outline: as §2
[12] = molecular target: T1, Muscarinic acetylcholine receptor M3; test: Displacement of [3H]N-methyl scopolamine from human cloned muscarinic M3 receptor expressed in CHO cells coexpressing Gqi5 by scintillation proximity assay; type: cell-based
Target sequence in this assay (P20309 whole entry): as the sequence (P20309 whole entry) above

[13] = molecular target: T1, Muscarinic acetylcholine receptor M3; test: Antagonist activity at human cloned muscarinic M3 receptor expressed in CHO cells assessed as reversible inhibition of acetylcholine-induced calcium mobilization for 90 mins measured after 180 mins of washout period by FLIPR assay; type: functional, cell-based
Outline: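 CHO cells expressing cloned human M3 receptors were incubated 90 min with vehicle or 1.0, 10 or 100 nM compound, then washed out for 180 min with 18 buffer changes. Cells were then stimulated with ACh, and calcium mobilization was read by FLIPR. Reversibility was judged from ACh concentration-response curves against no-drug levels.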
Target sequence in this assay (P20309 whole entry, looked up): as the sequence (P20309 whole entry) above

Mus musculus [14] = test: Inhibition of methacholine-induced bronchoconstriction in intranasally single dosed conscious BALB/c mouse assessed as time to 50% loss of maximum protection at 0.05 ug by plethysmography; type: functional; outline: as §1
[15] = Clearance in rat plasma at 0.5 mg/kg, iv; type: ADME, organism-based; set-up: dose 0.5 mg/kg, route intravenous
Outline: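 Rats received a single intravenous dose of 0.5 mg/kg; systemic plasma clearance was reported in ml/min/kg.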

| SMILES | IC50 [1] [nM] | Kb [2] [nM] | other results |
| --- | --- | --- | --- |
| OCCC[N+]12CCC(C(O)(c3ccccc3)c3ccccc3)(CC1)CC2 | 29500 |  |  |
| OC(c1ccc(F)cc1)(c1ccc(F)cc1)C12CC[N+](CCOCc3ccccc3)(CC1)CC2 | < 10 | 0.0631 |  |
| COc1cccc(COCC[N+]23CCC(C(O)(c4ccccc4)c4ccccc4)(CC2)CC3)c1 | < 10 | 2 |  |
| OC(c1ccccc1)(c1ccccc1)C12CC[N+](CCOCc3cccc(F)c3)(CC1)CC2 | < 10 | 0.0251 |  |
| COCCC[N+]12CCC(C(O)(c3ccccc3)c3ccccc3)(CC1)CC2 | 829 |  |  |
| OC(c1ccccc1)(c1ccccc1)C12CC[N+](CCOCc3ccc(Cl)cc3)(CC1)CC2 | < 10 | 0.0631 |  |
| OC(c1ccccc1)(c1ccccc1)C12CC[N+](CCc3ccccc3)(CC1)CC2 | 87 |  |  |
| OC(CC1CN2CCC1CC2)(c1ccccc1)c1ccccc1 (stereo not drawn) | 145 |  |  |
| N#Cc1ccc(COCC[N+]23CCC(C(O)(c4ccccc4)c4ccccc4)(CC2)CC3)cc1 | < 10 | 0.398 |  |
| COCC[N+]12CCC(C(O)(c3ccccc3)c3ccccc3)(CC1)CC2 | 30 |  |  |
| OC(c1cccc(F)c1)(c1cccc(F)c1)C12CC[N+](CCOCc3ccccc3)(CC1)CC2 | < 10 | 0.251 |  |
| OC(c1ccccc1)(c1ccccc1)C12CC[N+](CCCCCOc3ccccc3)(CC1)CC2 | 306 |  |  |
| OC(c1ccccc1)(c1ccccc1)C1CN2CCC1CC2 (stereo not drawn) | 1100 |  |  |
| CC[N+]12CCC(C(O)(c3ccccc3)c3ccccc3)(CC1)CC2 | 104 |  |  |
| N#Cc1ccccc1COCC[N+]12CCC(C(O)(c3ccccc3)c3ccccc3)(CC1)CC2 | 5400 |  |  |
| N#CC(c1ccccc1)(c1ccccc1)C12CC[N+](CCOCc3ccccc3)(CC1)C2 | < 10 | 0.501 |  |
| OCC[N+]12CCC(C(O)(c3ccccc3)c3ccccc3)(CC1)CC2 | 486 |  |  |
| Cc1cccc(COCC[N+]23CCC(C(O)(c4ccccc4)c4ccccc4)(CC2)CC3)c1 | < 10 | 0.1 |  |
| CCCC[N+]12CCC(C(O)(c3ccccc3)c3ccccc3)(CC1)CC2 | 135 |  |  |
| OC(c1ccccc1)(c1ccccc1)C12CC[N+](CCOCc3ccc(F)cc3)(CC1)CC2 | < 10 | 0.0794 |  |
| OC(c1ccccc1)(c1ccccc1)C12CCN(CC1)CC2 | 1070 |  |  |
| COc1cccc(C(O)(c2cccc(OC)c2)C23CC[N+](CCOCc4ccccc4)(CC2)CC3)c1 | 17 |  |  |

| SMILES | IC50 [1] [nM] | Kb [2] [nM] | other results |
| --- | --- | --- | --- |
| OC(c1ccccc1)(c1ccccc1)C12CC[N+](CCOc3ccccc3)(CC1)CC2 | < 10 | 0.794 |  |
| Cc1ccccc1COCC[N+]12CCC(C(O)(c3ccccc3)c3ccccc3)(CC1)CC2 | 13 | 3.98 |  |
| OC(c1ccccc1)(c1ccccc1)C12CC[N+](CCOCc3cccc(Br)c3)(CC1)CC2 | < 10 | 0.126 |  |
| Cc1ccc(COCC[N+]23CCC(C(O)(c4ccccc4)c4ccccc4)(CC2)CC3)cc1 | < 10 | 0.0398 |  |
| CC(C)(C)c1ccc(COCC[N+]23CCC(C(O)(c4ccccc4)c4ccccc4)(CC2)CC3)cc1 | 39 |  |  |
| OC(CC1C[N+]2(CCc3ccccc3)CCC1CC2)(c1ccccc1)c1ccccc1 (stereo not drawn) | 122 |  |  |
| OC(c1ccccc1)(c1ccccc1)C1CC2CCN1CC2 (stereo not drawn) | 6600 |  |  |
| OC(c1ccccc1)(c1ccccc1)C1C[N+]2(CCc3ccccc3)CCC1CC2 (stereo not drawn) | 2820 |  |  |
| OC(c1ccccc1)(c1ccccc1)C12CC[N+](CCOCc3ccccc3)(CC1)C2 | < 10 | 0.398 |  |
| OC(c1ccccc1)(c1ccccc1)C12CC[N+](CC3CC3)(CC1)CC2 | 1960 |  |  |
| OC(c1ccccc1)(c1ccccc1)C12CC[N+](CCCOc3ccccc3)(CC1)CC2.[Br-] | < 10 |  | Kb [3]: 1.26 nM; ED50 (Mus musculus [4]): 0.08 µg; Activity (Mus musculus [5]): 34 h; Kb [6]: 3.16 nM; Kb [7]: 1.26 nM; clearance [8]: 37 mL/min/kg; Activity [9]: 57 min; Ki [10]: 0.64 nM; Ki [11]: 0.94 nM; Ki [12]: 0.13 nM; Activity [13]: inactive |
| OC(c1ccccc1)(c1ccccc1)C12CC[N+](CCOCc3ccccc3)(CC1)CC2.[Br-] [UMECLIDINIUM BROMIDE] |  |  | ED50 (Mus musculus [4]): 0.02 µg; Activity (Mus musculus [14]): >48 h; Kb [6]: 0.316 nM; Kb [7]: 0.0316 nM; clearance [15]: 92 mL/min/kg; Activity [9]: 145 min; Ki [10]: 0.16 nM; Ki [11]: 0.15 nM; Activity [13]: Active |
| OC(c1ccccc1)(c1ccccc1)C12CC[N+](CCCCOc3ccccc3)(CC1)CC2 | 9.5 | 10 |  |
| OC(c1ccccc1)(c1ccccc1)C12CC[N+](CCCCc3ccccc3)(CC1)CC2 | < 10 | 0.501 |  |
| COc1ccc(C(O)(c2ccc(OC)cc2)C23CC[N+](CCOCc4ccccc4)(CC2)CC3)cc1 | 36 |  |  |
| Cc1ccc(C(O)(c2ccc(C)cc2)C23CC[N+](CCOCc4ccccc4)(CC2)CC3)cc1 | 12 |  |  |
| OC(c1ccccc1)(c1ccccc1)C12CC[N+](CCOCc3ccccc3F)(CC1)CC2 | < 10 | 0.0398 |  |
| CCC[N+]12CCC(C(O)(c3ccccc3)c3ccccc3)(CC1)CC2 | 208 |  |  |
| NCC[N+]12CCC(C(O)(c3ccccc3)c3ccccc3)(CC1)CC2 | 850 | 0.398 |  |
| C[N+]12CCC(C(O)(c3ccccc3)c3ccccc3)(CC1)CC2 | 935 |  |  |
| OC(c1ccccc1)(c1ccccc1)C12CC[N+](CCOCc3ccc(Br)cc3)(CC1)CC2 | < 10 | 0.0398 |  |
| OC(c1ccccc1)(c1ccccc1)C12CC[N+](CCOCc3ccccc3Br)(CC1)CC2 | 22 | 3.16 |  |
